Measured values: ChEMBL document CHEMBL1127809, “Pentamidine congeners. 2. 2-butene-bridged aromatic diamidines and diimidazolines as potential anti-Pneumocystis carinii pneumonia agents” (1994)
“And” between values parts separate entries of the source, which are not always exact repeats. Equal entries are not always repeated.

Key:
Assay type in all cases: functional
[1] = species: Rattus norvegicus; assay: Anti-Pneumocystis carinii activity was measured as percentage of number of cysts counted per gram of lung tissue; parameters: concentration or dose not given beside the values
Outline: (§1)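 Immunosuppressed rats with PCP; compound given by daily iv injection over 2 weeks at 10 mg/kg/day, or at 5 or 1 mg/kg/day where shown. Saline is the negative control and pentamidine the positive control. Cysts are counted per gram of lung tissue and expressed as % of the saline-treated control ± SE (n rats). Significance is given as P vs saline or vs pentamidine.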

[2] = test system: Rattus norvegicus; assay: In vivo anti-Pneumocystis carinii toxicity in rats administered intravenously at 10 mg/kg/day; 0 indicates no local, clinical, histologic toxicity
Outline: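 Host toxicity in immunosuppressed PCP rats dosed iv daily for 2 weeks. Animals were observed daily for health and well-being. Liver and kidney were examined by light microscopy for pathologic changes. Scoring: 0 = no local, clinical or histologic toxicity; 1+ = all survived, some local injection-site toxicity; 2+ = most survived, some severe distress, clinical toxicity and histopathology; 3+ = acute toxicity or decline with <50% deaths; 4+ = ≥50% deaths.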

[3] = test system: Rattus norvegicus; assay: Anti- Pneumocystis carinii activity was measured as percentage of number of cysts counted per gram of lung tissue at a dose of 5.0 mg/kg/day; outline: as §1
[4] = test system: Rattus norvegicus; assay: Anti- Pneumocystis carinii activity was measured as percentage of number of cysts counted per gram of lung tissue at a dose of 1 mg/kg/day; outline: as §1
[5] = test system: Rattus norvegicus; assay: Anti- Pneumocystis carinii activity was measured as percentage of number of cysts counted per gram of lung tissue at a dose of 10 mg/kg/day; outline: as §1
[6] = species: Rattus norvegicus; assay: Anti- Pneumocystis carinii activity was measured as percentage of number of cysts counted per gram of lung tissue; outline: as §1

| SMILES | Control [1] | Toxicity ([2]; route intravenous) | Toxicity [2] | also measured |
| --- | --- | --- | --- | --- |
| Cl.Cl.N=C(N)c1ccc(OC/C=C/COc2ccc(C(=N)N)cc2)cc1 | 0.67% | 0 | – | – |
| C(=C\COc1ccc(C2=NCCN2)cc1)/COc1ccc(C2=NCCN2)cc1.Cl.Cl | 1.22% | 0 | – | Control [3]: 5.61%; Control [4]: 39.6%; Control [5]: 1.38% |
| N=C(N)c1ccc(OCCCCCOc2ccc(C(=N)N)cc2)cc1 [PENTAMIDINE] | – | 2 | – | Control [6]: <5.31% and <4.95% |
| COc1cc(C2=NCCN2)ccc1OC/C=C\COc1ccc(C2=NCCN2)cc1OC.Cl.Cl | 15.6% | – | Local toxicity | – |
| Cl.Cl.N=C(N)c1ccc(OC/C=C\COc2ccc(C(=N)N)cc2)cc1 | 1.1% | 0 | – | – |
| COc1cc(C(=N)N)ccc1OC/C=C\COc1ccc(C(=N)N)cc1OC.Cl.Cl | 21.4% | 0 | – | – |
| C(=C/COc1ccc(C2=NCCN2)cc1)/COc1ccc(C2=NCCN2)cc1.Cl.Cl | 1.22% | 0 | – | – |
| COc1cc(C(=N)N)ccc1OC/C=C/COc1ccc(C(=N)N)cc1OC.Cl | 35.5% | – | Local toxicity | – |
| COc1cc(C2=NCCN2)ccc1OC/C=C/COc1ccc(C2=NCCN2)cc1OC.Cl.Cl | 1.5% | – | Toxic | – |
